Experimental data reported in ChEMBL document CHEMBL1124186, “Synthesis and evaluation of tylosin-related macrolides modified at the aldehyde function: a new series of orally effective antibiotics” (1988).
In brackets after ≈: the same amount, converted by molar mass.

Tests used:
Cutibacterium acnes = experiment: In vitro antimicrobial activity against anaerobic bacteria propionibacterium acnes 79; format: functional
Mus musculus [1] = experiment: Peripheral plasma levels in mice after oral administration of 100 mg/kg dose for 0.25 hr; format: functional, organism-based; parameters: dose 100 mg/kg
Outline: (§1)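 Mice were given the compound orally and sampled for peripheral plasma at each time point. Plasma was assayed microbiologically against Micrococcus luteus seeded in Antibiotic Medium 1. Inhibition zone sizes were read, and concentrations were calculated from each compound's own standard curve. Each value is the mean of five mice per time point.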

Streptococcus sanguinis = experiment: In vitro antimicrobial activity against aerobic bacteria Streptococcus sanguis MX132; format: functional
Phocaeicola vulgatus = experiment: In vitro antimicrobial activity against anaerobic bacteria bacteroides vulgatus 1211; format: functional
Rattus norvegicus [2] = experiment: Peripheral plasma levels in rats after oral administration of 100 mg/kg dose for 4 hr; format: functional, organism-based; parameters: dose 100 mg/kg
Outline: (§2)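 Rats received 100 mg/kg orally and were sampled for peripheral plasma. Concentrations were measured by Micrococcus luteus agar-diffusion microbiological assay in Antibiotic Medium 1, with zone sizes converted using the standard curve for the appropriate compound. Each value is the average of three rats per time point.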

Clostridium septicum = experiment: In vitro antimicrobial activity against anaerobic bacteria clostridium septicum 1128; format: functional
Clostridium perfringens = experiment: In vitro antimicrobial activity against anaerobic bacteria clostridium perfringens 81,; format: functional
Streptococcus [3] = experiment: In vitro antimicrobial activity against aerobic bacteria Streptococcus C 24; format: functional
Staphylococcus aureus [4] = experiment: In vitro antimicrobial activity against aerobic bacteria Staphylococcus aureus V135; format: functional
[5] = test system: Peptostreptococcus anaerobius; experiment: In vitro antimicrobial activity against anaerobic bacteria eubacterium peptostreptococcus anaerobius 1428,; format: functional
[6] = test system: Prevotella melaninogenica; experiment: In vitro antimicrobial activity against anaerobic bacteria bacteroides melaninogenicus 2736; format: functional
Streptococcus [7] = experiment: In vitro antimicrobial activity against aerobic bacteria Streptococcus D 9960; format: functional
Bacteroides fragilis [8] = experiment: In vitro antimicrobial activity against anaerobic bacteria bacteroides fragilis 1936B,; format: functional
Bacteroides fragilis [9] = experiment: In vitro antimicrobial activity against anaerobic bacteria bacteroides fragilis 111; format: functional
[10] = test system: Haemophilus parainfluenzae; experiment: In vitro antimicrobial activity against aerobic bacteria Haemophilus parainfluenzae 9796; format: functional
Staphylococcus aureus [11] = experiment: In vitro antimicrobial activity against aerobic bacteria Staphylococcus aureus 513E; format: functional
Mus musculus [12] = experiment: Peripheral plasma levels in mice after oral administration of 100 mg/kg dose for 0.5 hr; format: functional, organism-based; parameters: dose 100 mg/kg; outline: as §1
Streptococcus [13] = experiment: In vitro antimicrobial activity against aerobic bacteria Streptococcus G Kruder; format: functional
Clostridioides difficile = experiment: In vitro antimicrobial activity against anaerobic bacteria Clostridium difficile 2994; format: functional
Bacteroides fragilis [14] = experiment: In vitro antimicrobial activity against anaerobic bacteria bacteroides fragilis 1877; format: functional
Streptococcus [15] = experiment: In vitro antimicrobial activity against aerobic bacteria Streptococcus B 14; format: functional
Streptococcus [16] = experiment: In vitro antimicrobial activity against aerobic bacteria Streptococcus B 5; format: functional
[17] = test system: Staphylococcus epidermidis; experiment: In vitro antimicrobial activity against aerobic bacteria Streptococcus epi 222; format: functional
Streptococcus pneumoniae [18] = experiment: In vitro antimicrobial activity against aerobic bacteria Streptococcus pneumoniae B1-438; format: functional, streptococcus pneum
Haemophilus influenzae [19] = experiment: In vitro antimicrobial activity against aerobic bacteria Haemophilus influenzae 465; format: functional
Eikenella corrodens = experiment: In vitro antimicrobial activity against anaerobic bacteria bacteroides corrodens 1874; format: functional
Mus musculus [20] = experiment: Peripheral plasma levels in mice after oral administration of 100 mg/kg dose for 2 hr; format: functional, organism-based; parameters: dose 100 mg/kg; outline: as §1
Rattus norvegicus [21] = experiment: Peripheral plasma levels in rats after oral administration of 100 mg/kg dose for 0.5 hr; format: functional, organism-based; parameters: dose 100 mg/kg; outline: as §2
Haemophilus influenzae [22] = experiment: In vitro antimicrobial activity against aerobic bacteria Haemophilus influenzae 76; format: functional
Rattus norvegicus [23] = experiment: Peripheral plasma levels in rats after oral administration of 100 mg/kg dose for 0.25 hr; format: functional, organism-based; parameters: dose 100 mg/kg; outline: as §2
[24] = In vitro antimicrobial activity against anaerobic bacteria peptostreptococcus intermedius 1264; format: functional
Streptococcus [25] = experiment: In vitro antimicrobial activity against aerobic bacteria Streptococcus D 8043; format: functional
Staphylococcus aureus [26] = experiment: In vitro antimicrobial activity against aerobic bacteria Staphylococcus aureus V140,; format: functional
Rattus norvegicus [27] = experiment: Peripheral plasma levels in rats after oral administration of 100 mg/kg dose for 2 hr; format: functional, organism-based; parameters: dose 100 mg/kg; outline: as §2
[28] = test system: Prevotella melaninogenica; experiment: In vitro antimicrobial activity against anaerobic bacteria bacteroides melaninogenicus 1856,; format: functional
[29] = test system: Bacteroides thetaiotaomicron; experiment: In vitro antimicrobial activity against anaerobic bacteria bacteroides thetaiotaomicron 1438; format: functional
Mus musculus [30] = experiment: Peripheral plasma levels in mice after oral administration of 100 mg/kg dose for 1 hr; format: functional, organism-based; parameters: dose 100 mg/kg; outline: as §1
Streptococcus [31] = experiment: In vitro antimicrobial activity against aerobic bacteria Streptococcus B 8; format: functional
Haemophilus influenzae [32] = experiment: In vitro antimicrobial activity against aerobic bacteria Haemophilus influenzae MX366,; format: functional
[33] = test system: Peptoniphilus asaccharolyticus; experiment: In vitro antimicrobial activity against anaerobic bacteria peptococcus asaccharolyticus 1302; format: functional
Rattus norvegicus [34] = experiment: Peripheral plasma levels in rats after oral administration of 100 mg/kg dose for 1 hr; format: functional, organism-based; parameters: dose 100 mg/kg; outline: as §2
[35] = test system: Fusobacterium necrophorum; experiment: In vitro antimicrobial activity against anaerobic bacteria usobacterium necrophorum 6054A; format: functional
Collinsella aerofaciens = experiment: In vitro antimicrobial activity against anaerobic bacteria eubacterium aerofaciens 1235; format: functional
Fusobacterium = experiment: In vitro antimicrobial activity against anaerobic bacteria fusobacterium symbiosum 1470; format: functional
Streptococcus [36] = experiment: In vitro antimicrobial activity against aerobic bacteria Streptococcus D 2041; format: functional
Haemophilus influenzae [37] = experiment: In vitro antimicrobial activity against Haemophilus influenzae.; format: functional
Staphylococcus aureus [38] = experiment: In vitro antimicrobial activity against Staphylococcus aureus X1; format: functional
Streptococcus pyogenes [39] = experiment: In vitro antimicrobial activity against Streptococcus pyogenes C203; format: functional
Enterococcus faecium = experiment: In vitro antimicrobial activity against Streptococcus faecium X66; format: functional, streptococcus fae-cium
Streptococcus pyogenes [40] = experiment: In vivo effective dose against experimental infections in rodent caused by Streptococcus pyogenes C203 when administered sc; format: functional
Streptococcus pneumoniae [41] = experiment: In vitro antimicrobial activity against Streptococcus pneumoniae; format: functional
[42] = test system: Staphylococcus epidermidis; experiment: In vitro antimicrobial activity against Staphylococcus epidermidis EPI1; format: functional
Streptococcus pyogenes [43] = experiment: In vivo effective dose against experimental infections in rodent caused by Streptococcus pyogenes C203 when administered orally; format: functional; conditions: po

## CC[C@H]1OC(=O)[C@H](C)[C@@H](O[C@H]2C[C@@](C)(OC)[C@@H](O)[C@H](C)O2)[C@H](C)[C@@H](O[C@@H]2O[C@H](C)C[C@H](N(C)C)[C@H]2O)[C@](C)(O)C[C@@H](C)C(=O)[C@H](C)[C@@H](O)[C@]1(C)O [ERYTHROMYCIN]
Cutibacterium acnes
  MIC: < 0.5 µg/mL
Mus musculus [1]
  Concentration: 2.5 µg ml-1 ml-1
Streptococcus sanguinis
  MIC: 0.03 µg/mL (≈ 0.0409 µM)
Phocaeicola vulgatus
  MIC: < 0.5 µg/mL
Rattus norvegicus [2]
  Concentration: 0.4 µg ml-1 ml-1
Clostridium septicum
  MIC: < 0.5 µg/mL
Clostridium perfringens
  MIC: < 0.5 µg/mL
Streptococcus [3]
  MIC: 0.12 µg/mL (≈ 0.164 µM)
Staphylococcus aureus [4]
  MIC: 0.25 µg/mL (≈ 0.341 µM)
[5]
  MIC: 1 µg/mL (≈ 1.36 µM)
[6]
  MIC: 1 µg/mL (≈ 1.36 µM)
Streptococcus [7]
  MIC: 2 µg/mL (≈ 2.73 µM)
Bacteroides fragilis [8]
  MIC: 2 µg/mL (≈ 2.73 µM)
Bacteroides fragilis [9]
  MIC: 1 µg/mL (≈ 1.36 µM)
[10]
  MIC: 4 µg/mL (≈ 5.45 µM)
Staphylococcus aureus [11]
  MIC: 0.25 µg/mL (≈ 0.341 µM)
Mus musculus [12]
  Concentration: 5.6 µg ml-1 ml-1
Streptococcus [13]
  MIC: 0.1 µg/mL (≈ 0.136 µM)
Clostridioides difficile
  MIC: < 0.5 µg/mL
Bacteroides fragilis [14]
  MIC: 4 µg/mL (≈ 5.45 µM)
Streptococcus [15]
  MIC: 0.12 µg/mL (≈ 0.164 µM)
Streptococcus [16]
  MIC: 0.06 µg/mL (≈ 0.0818 µM)
[17]
  MIC: 0.06 µg/mL (≈ 0.0818 µM)
Streptococcus pneumoniae [18]
  MIC: 6 µg/mL (≈ 8.18 µM)
Haemophilus influenzae [19]
  MIC: 4 µg/mL (≈ 5.45 µM)
Eikenella corrodens
  MIC: 1 µg/mL (≈ 1.36 µM)
Mus musculus [20]
  Concentration: 0.7 µg ml-1 ml-1
Rattus norvegicus [21]
  Concentration: 0.1 µg ml-1 ml-1
Haemophilus influenzae [22]
  MIC: 2 µg/mL (≈ 2.73 µM)
Rattus norvegicus [23]
  Concentration: 0.1 µg ml-1 ml-1
[24]
  MIC: < 0.5 µg/mL
Streptococcus [25]
  MIC: 0.06 µg/mL (≈ 0.0818 µM)
Staphylococcus aureus [26]
  MIC: 0.25 µg/mL (≈ 0.341 µM)
Rattus norvegicus [27]
  Concentration: 0.2 µg ml-1 ml-1
[28]
  MIC: 2 µg/mL (≈ 2.73 µM)
[29]
  MIC: 1 µg/mL (≈ 1.36 µM)
Mus musculus [30]
  Concentration: 2.7 µg ml-1 ml-1
Streptococcus [31]
  MIC: 0.06 µg/mL (≈ 0.0818 µM)
Haemophilus influenzae [32]
  MIC: 4 µg/mL (≈ 5.45 µM)
[33]
  MIC: 8 µg/mL (≈ 10.9 µM)
Rattus norvegicus [34]
  Concentration: 0.1 µg ml-1 ml-1
[35]
  MIC: 2 µg/mL (≈ 2.73 µM)
Collinsella aerofaciens
  MIC: < 0.5 µg/mL
Fusobacterium
  MIC: 2 µg/mL (≈ 2.73 µM)
Streptococcus [36]
  MIC: 1 µg/mL (≈ 1.36 µM)

## CC[C@H]1OC(=O)C[C@@H](O)[C@H](C)[C@@H](O[C@@H]2O[C@H](C)[C@@H](O)[C@H](N(C)C)[C@H]2O)[C@@H](CCNCCc2ccccc2)C[C@@H](C)C(=O)/C=C/C(C)=C/[C@@H]1CO
Haemophilus influenzae [37]
  MIC: 8 µg/mL (≈ 11.4 µM)
Staphylococcus aureus [38]
  MIC: 4 µg/mL (≈ 5.69 µM)
Streptococcus pyogenes [39]
  MIC: 2 µg/mL (≈ 2.85 µM)
Enterococcus faecium
  MIC: 8 µg/mL (≈ 11.4 µM)
Streptococcus pyogenes [40]
  ED50: 7.2 mg/kg
Streptococcus pneumoniae [41]
  MIC: 1 µg/mL (≈ 1.42 µM)
[42]
  MIC: 4 µg/mL (≈ 5.69 µM)
Streptococcus pyogenes [43]
  ED50: > 100 mg/kg

## CC[C@H]1OC(=O)C[C@@H](O)[C@H](C)[C@@H](O[C@@H]2O[C@H](C)[C@@H](O)[C@H](N(C)C)[C@H]2O)[C@@H](CCN)C[C@@H](C)C(=O)/C=C/C(C)=C/[C@@H]1CO[C@@H]1O[C@H](C)[C@@H](O)[C@@H](OC)[C@H]1OC
Haemophilus influenzae [37]
  MIC: 128 µg/mL (≈ 166 µM)
Staphylococcus aureus [38]
  MIC: 4 µg/mL (≈ 5.17 µM)
Streptococcus pyogenes [39]
  MIC: 32 µg/mL (≈ 41.4 µM)
Enterococcus faecium
  MIC: 128 µg/mL (≈ 166 µM)
Streptococcus pyogenes [40]
  ED50: > 10 mg/kg
Streptococcus pneumoniae [41]
  MIC: 32 µg/mL (≈ 41.4 µM)
[42]
  MIC: 8 µg/mL (≈ 10.3 µM)
Streptococcus pyogenes [43]
  ED50: > 100 mg/kg

## CC[C@H]1OC(=O)C[C@@H](O)[C@H](C)[C@@H](O[C@@H]2O[C@H](C)[C@@H](O)[C@H](N(C)C)[C@H]2O)[C@@H](CC=O)C[C@@H](C)C(=O)/C=C/C(C)=C/[C@@H]1CO[C@@H]1O[C@H](C)[C@@H](O)[C@@H](O)[C@H]1OC
Haemophilus influenzae [37]
  MIC: 8 µg/mL (≈ 10.6 µM)
Staphylococcus aureus [38]
  MIC: 2 µg/mL (≈ 2.64 µM)
Streptococcus pyogenes [39]
  MIC: 0.25 µg/mL (≈ 0.33 µM)
Enterococcus faecium
  MIC: 4 µg/mL (≈ 5.28 µM)
Streptococcus pyogenes [40]
  ED50: 1.8 mg/kg
Streptococcus pneumoniae [41]
  MIC: 0.25 µg/mL (≈ 0.33 µM)
[42]
  MIC: 2 µg/mL (≈ 2.64 µM)
Streptococcus pyogenes [43]
  ED50: 81 mg/kg

## CC[C@H]1OC(=O)C[C@@H](O)[C@H](C)[C@@H](O[C@@H]2O[C@H](C)[C@@H](O)[C@H](N(C)C)[C@H]2O)[C@@H](CCS(=O)(=O)c2ccc(C)cc2)C[C@@H](C)C(=O)/C=C/C(C)=C/[C@@H]1CO[C@@H]1O[C@H](C)[C@@H](O)[C@@H](OC)[C@H]1OC
Haemophilus influenzae [37]
  MIC: 16 µg/mL (≈ 17.5 µM)
Staphylococcus aureus [38]
  MIC: 0.25 µg/mL (≈ 0.274 µM)
Streptococcus pyogenes [39]
  MIC: 1 µg/mL (≈ 1.1 µM)
Enterococcus faecium
  MIC: 8 µg/mL (≈ 8.77 µM)
Streptococcus pyogenes [40]
  ED50: 4.2 mg/kg
Streptococcus pneumoniae [41]
  MIC: 1 µg/mL (≈ 1.1 µM)
[42]
  MIC: 0.25 µg/mL (≈ 0.274 µM)
Streptococcus pyogenes [43]
  ED50: > 50 mg/kg
